Reference: ChEMBL document CHEMBL5058577, “EUbOPEN Chemogenomics Library 2 (Multiplex)” (2022)

Tested on: U2OS
Assay: Multiplex assay against U2OS
Format: toxicity, cell-based
Conditions: human
Outline: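 At seeding, live cells were stained with Hoechst33342, BioTracker Green Microtubule Cytoskeleton Dye, MitoTracker Red and Annexin V Alexa Fluor 680. After compound addition they were imaged on a CQ1 microscope at 37°C and 5% CO2, and CellPathfinder machine-learning gating sorted them into Hoechst high-intensity objects or normal cells, with normal cells further split into healthy, pyknosed or fragmented nuclei and pyknosed cells into mitotic or apoptotic. Tubulin, mitochondrial-mass and membrane-permeability phenotypes are given as per cents of cells with healthy nuclei.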

[1] = 12 h, 1 µM, compound concentration 1 uM, replicate 1
[2] = 12 h, 1 µM, compound concentration 1 uM, replicate 2
[3] = 12 h, 10 µM, compound concentration 10 uM, replicate 1
[4] = 12 h, 10 µM, compound concentration 10 uM, replicate 2
[5] = 24 h, 1 µM, compound concentration 1 uM, replicate 1
[6] = 24 h, 1 µM, compound concentration 1 uM, replicate 2
[7] = 24 h, 10 µM, compound concentration 10 uM, replicate 1
[8] = 24 h, 10 µM, compound concentration 10 uM, replicate 2
[9] = 48 h, 1 µM, compound concentration 1 uM, replicate 1
[10] = 48 h, 1 µM, compound concentration 1 uM, replicate 2
[11] = 48 h, 10 µM, compound concentration 10 uM, replicate 1
[12] = 48 h, 10 µM, compound concentration 10 uM, replicate 2

N[C@](CC1c2ccccc2Oc2ccccc21)(C(=O)O)[C@H]1C[C@@H]1C(=O)O
Population Apoptotic (%) [1]: 80%
Population Fragmented Nuclei (%) [1]: 22%
Population Healthy Nuclei (%) [1]: 67%
Population Hoechst High Intensity Objects (%) [1]: 1%
Population Membrane Permeable-Phenotype (%) [1]: 6%
Population Mitochondria Different-Phenotype (%) [1]: 2%
Population Mitotic Cells (%) [1]: 20%
Population Normal (%) [1]: 98%
Population Pyknosed Nuclei (%) [1]: 9%
Population Tubulin-Different-Phenotype (%) [1]: 4%
Total Cell Count [1]: 218
Population Apoptotic (%) [2]: 72%
Population Fragmented Nuclei (%) [2]: 10%
Population Healthy Nuclei (%) [2]: 79%
Population Membrane Permeable-Phenotype (%) [2]: 1%
Population Mitochondria Different-Phenotype (%) [2]: 8%
Population Mitotic Cells (%) [2]: 27%
Population Tubulin-Different-Phenotype (%) [2]: 3%
Total Cell Count [2]: 114
Population Apoptotic (%) [3]: 84%
Population Fragmented Nuclei (%) [3]: 18%
Population Healthy Nuclei (%) [3]: 72%
Population Hoechst High Intensity Objects (%) [3]: 3%
Population Membrane Permeable-Phenotype (%) [3]: 5%
Population Mitochondria Different-Phenotype (%) [3]: 3%
Population Mitotic Cells (%) [3]: 16%
Population Normal (%) [3]: 96%
Population Pyknosed Nuclei (%) [3]: 8%
Population Tubulin-Different-Phenotype (%) [3]: 2%
Total Cell Count [3]: 295
Population Apoptotic (%) [4]: 83%
Population Fragmented Nuclei (%) [4]: 19%
Population Healthy Nuclei (%) [4]: 76%
Population Hoechst High Intensity Objects (%) [4]: 0%
Population Membrane Permeable-Phenotype (%) [4]: 7%
Population Mitochondria Different-Phenotype (%) [4]: 0%
Population Normal (%) [4]: 100%
Population Pyknosed Nuclei (%) [4]: 4%
Total Cell Count [4]: 141
Population Apoptotic (%) [5]: 78%
Population Fragmented Nuclei (%) [5]: 20%
Population Healthy Nuclei (%) [5]: 70%
Population Hoechst High Intensity Objects (%) [5]: 1%
Population Membrane Permeable-Phenotype (%) [5]: 1%
Population Mitochondria Different-Phenotype (%) [5]: 1%
Population Mitotic Cells (%) [5]: 21%
Population Normal (%) [5]: 98%
Population Pyknosed Nuclei (%) [5]: 8%
Population Tubulin-Different-Phenotype (%) [5]: 1%
Total Cell Count [5]: 272
Population Apoptotic (%) [6]: 63%
Population Fragmented Nuclei (%) [6]: 14%
Population Healthy Nuclei (%) [6]: 77%
Population Hoechst High Intensity Objects (%) [6]: 0%
Population Membrane Permeable-Phenotype (%) [6]: 4%
Population Mitochondria Different-Phenotype (%) [6]: 5%
Population Mitotic Cells (%) [6]: 36%
Population Normal (%) [6]: 99%
Population Tubulin-Different-Phenotype (%) [6]: 2%
Total Cell Count [6]: 137
Population Apoptotic (%) [7]: 80%
Population Fragmented Nuclei (%) [7]: 13%
Population Healthy Nuclei (%) [7]: 79%
Population Hoechst High Intensity Objects (%) [7]: 3%
Population Membrane Permeable-Phenotype (%) [7]: 3%
Population Mitochondria Different-Phenotype (%) [7]: 3%
Population Mitotic Cells (%) [7]: 20%
Population Normal (%) [7]: 96%
Population Pyknosed Nuclei (%) [7]: 7%
Population Tubulin-Different-Phenotype (%) [7]: 1%
Total Cell Count [7]: 365
Population Apoptotic (%) [8]: 81%
Population Fragmented Nuclei (%) [8]: 15%
Population Healthy Nuclei (%) [8]: 77%
Population Hoechst High Intensity Objects (%) [8]: 0%
Population Membrane Permeable-Phenotype (%) [8]: 8%
Population Mitochondria Different-Phenotype (%) [8]: 1%
Population Mitotic Cells (%) [8]: 18%
Population Normal (%) [8]: 99%
Population Pyknosed Nuclei (%) [8]: 6%
Population Tubulin-Different-Phenotype (%) [8]: 3%
Total Cell Count [8]: 164
Population Apoptotic (%) [9]: 89%
Population Fragmented Nuclei (%) [9]: 14%
Population Healthy Nuclei (%) [9]: 75%
Population Hoechst High Intensity Objects (%) [9]: 2%
Population Membrane Permeable-Phenotype (%) [9]: 3%
Population Mitochondria Different-Phenotype (%) [9]: 1%
Population Mitotic Cells (%) [9]: 10%
Population Normal (%) [9]: 97%
Population Pyknosed Nuclei (%) [9]: 9%
Population Tubulin-Different-Phenotype (%) [9]: 1%
Total Cell Count [9]: 403
Population Apoptotic (%) [10]: 85%
Population Fragmented Nuclei (%) [10]: 16%
Population Healthy Nuclei (%) [10]: 72%
Population Hoechst High Intensity Objects (%) [10]: 1%
Population Membrane Permeable-Phenotype (%) [10]: 5%
Population Mitochondria Different-Phenotype (%) [10]: 3%
Population Mitotic Cells (%) [10]: 15%
Population Normal (%) [10]: 98%
Population Pyknosed Nuclei (%) [10]: 10%
Population Tubulin-Different-Phenotype (%) [10]: 4%
Total Cell Count [10]: 190
Population Apoptotic (%) [11]: 90%
Population Fragmented Nuclei (%) [11]: 15%
Population Healthy Nuclei (%) [11]: 77%
Population Hoechst High Intensity Objects (%) [11]: 1%
Population Membrane Permeable-Phenotype (%) [11]: 4%
Population Mitochondria Different-Phenotype (%) [11]: 3%
Population Mitotic Cells (%) [11]: 10%
Population Normal (%) [11]: 98%
Population Pyknosed Nuclei (%) [11]: 7%
Population Tubulin-Different-Phenotype (%) [11]: 2%
Total Cell Count [11]: 554
Population Apoptotic (%) [12]: 81%
Population Fragmented Nuclei (%) [12]: 12%
Population Healthy Nuclei (%) [12]: 78%
Population Hoechst High Intensity Objects (%) [12]: 0%
Population Membrane Permeable-Phenotype (%) [12]: 7%
Population Mitochondria Different-Phenotype (%) [12]: 1%
Population Mitotic Cells (%) [12]: 18%
Population Normal (%) [12]: 100%
Population Pyknosed Nuclei (%) [12]: 9%
Population Tubulin-Different-Phenotype (%) [12]: 3%
Total Cell Count [12]: 238
